As usually defined, the EC50 is the concentration giving half of the maximal effect. In general, Kd refers to the constant that tells how readily two partners part at equilibrium.

Data set [1] addresses T1, Lysophosphatidic acid receptor 1 (Homo sapiens, UniProt Q92633). Nature of the data set: Agonist activity at LPA1 receptor (unknown origin) stably expressed in rat RH7777 cells assessed as increase in intracellular calcium level at 10 uM by Fluo-4 NW dye based fluorescence assay. It is filed as functional, cell-based. In a few lines: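 LPA1-stably transfected RH7777 hepatoma cells on poly-D-lysine, 50000 cells/well, cultured overnight. Loaded with Fluo-4 NW plus […] for 30 min at 37°C, then 30 min at rt. Compound added at 120 s of a 240 s read (ex 494/em 525 nm). Response taken as maximum minus baseline, relative to the 10 μM LPA control; ionomycin 10 μM also included. Run in triplicate.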

For data set [2], the target named is T1, Lysophosphatidic acid receptor 1. Nature of the data set: Agonist activity at recombinant human full-length LPA1 receptor expressed in dhfr- deficient CHO cells assessed as increase in intracellular calcium flux measured for 1 min by fluo-3AM dye based FLIPR assay. It counts as functional, cell-based.
Data set [3] deals with Lysophosphatidic acid receptor 1 (Rattus norvegicus) (UniProt P61794). Nature of the data set: Agonist activity at LPA1 receptors in Wistar rat DRG neurons assessed as increase in calcium influx at 500 nM measured after 10 secs in presence of capsaicin by Fluo-4 NW dye based inverted microscopic method. It counts as functional.
Data set [4] addresses T1, Lysophosphatidic acid receptor 1. Nature of the data set: Agonist activity at LPA1 receptor (unknown origin) stably expressed in rat RH7777 cells assessed as increase in intracellular calcium level by Fluo-4 NW dye based fluorescence assay. It is filed as functional, cell-based. A general note: A change in cytosolic calcium serves as a functional read-out for many receptors and channels.

Data set [5] concerns the target Lysophosphatidic acid receptor 1 (Rattus norvegicus) (UniProt P61794). In words: Agonist activity at LPA1 receptors in Wistar rat DRG neurons assessed as increase in neuronal activity at 10 uM incubated for 15 secs in presence of capsazepine by Microelectrode Array. In a few lines:
(§1)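 Neonatal Wistar rat DRG neurons, cultured 48 h on poly-L-lysine/laminin-coated 60-electrode MEA chips. Compound perfused at 10 μM final for 15 s at 2 mL/min. Extracellular activity recorded at 25 kHz; output is mean spike frequency.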

Data set [6] shares this target. In words: Agonist activity at LPA1 receptors in Wistar rat DRG neurons assessed as increase in neuronal activity at 10 uM incubated for 15 secs in presence of capsaicin by Microelectrode Array. In a few lines:
as §1

Data set [7] shares this target. Nature of the data set: Induction of LPA1 receptor desensitization in Wistar rat DRG neurons assessed as reduction in calcium influx at 10 uM treated twice after 10 secs in presence of capsaicin by Fluo-4 NW dye based inverted microscopic method. It is filed as functional. Summed up: (§2)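 DRG neurons from 3–5-day-old Wistar rats were collagenase-digested and cultured 48 h with NGF. Cells loaded with 5 μM Fluo-4AM and 0.02% pluronic in HEPES-buffered HBSS pH 7.4 for 1 h at 37°C, then perfused at rt. Compound given at 10 μM final (from 10 mM DMSO stock) as 10 s pulses. Capsaicin and 40 mM KCl (10 s, viability) also applied. Signal is peak minus baseline fluorescence; a response is >20% over baseline.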

Data set [8] shares this target. Nature of the data set: Agonist activity at LPA1 receptors in Wistar rat DRG neurons assessed as increase in calcium influx at 10 uM measured after 10 secs in presence of capsaicin by Fluo-4 NW dye based inverted microscopic method. It is filed as functional. In a few lines: as §2
Data set [9] shares this target. In words: Induction of LPA1 receptor desensitization in Wistar rat DRG neurons assessed as reduction in neuronal activity at 10 uM treated for 15 secs twice with 4 mins interval in presence of capsaicin by microelectrode Array. In a few lines:
as §1

Data set [10] shares this target. Nature of the data set: Induction of LPA1 receptor desensitization in Wistar rat DRG neurons assessed as reduction in neuronal activity at 10 uM treated for 15 secs twice with 4 mins interval in presence of capsazepine by microelectrode Array. In a few lines: as §1
Data set [11] addresses T1, Lysophosphatidic acid receptor 1. Nature of the data set: Binding affinity to LPA1 receptor (unknown origin) by cell-based backscattering interferometry.
A short description of data set [12]: Stability of the compound in culture medium assessed as parent compound remaining incubated for up to 8 hrs by HPLC-MS. It counts as physicochemical. Particulars: read-out: Stability. Summed up: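 Compound from a 50 mM DMSO stock was added to culture medium pre-warmed to 37°C and incubated at 37°C. Aliquots were quenched in cold acetonitrile, iced 10 min and centrifuged. Supernatants were analysed by HPLC-MS in SIM mode, with peak area normalised to an internal standard.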

A short description of data set [13]: Stability of the compound in PBS at pH 7.4 assessed as parent compound remaining incubated up to 8 hrs by HPLC-MS. It is filed as physicochemical. Particulars: read-out: Stability. Summed up: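 Compound from a 25 mM DMSO stock was diluted into PBS pH 7.4 and kept at rt. Parent compound remaining at each time point was measured by HPLC-MS in SIM mode, with peak area normalised to an internal standard.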

SMILES strings stand for the structures. Calls of active or inactive are those of the source. The calls are words filed in the database; no cut-off is given here. Where only a bound is given, the exact number is not on record here.

T1 sequence (Q92633 whole entry): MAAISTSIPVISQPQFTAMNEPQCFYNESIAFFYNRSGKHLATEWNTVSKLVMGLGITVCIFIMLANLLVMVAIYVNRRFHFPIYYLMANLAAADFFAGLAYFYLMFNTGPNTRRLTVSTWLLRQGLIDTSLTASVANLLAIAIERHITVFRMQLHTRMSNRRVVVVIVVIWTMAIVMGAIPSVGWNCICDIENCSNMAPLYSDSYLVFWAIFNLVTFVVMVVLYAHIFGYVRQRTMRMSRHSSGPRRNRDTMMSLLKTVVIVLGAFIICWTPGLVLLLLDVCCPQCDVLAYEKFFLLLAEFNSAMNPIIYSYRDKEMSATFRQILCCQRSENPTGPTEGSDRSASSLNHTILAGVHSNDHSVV
Sequence of Lysophosphatidic acid receptor 1 (Rattus norvegicus) (P61794 whole entry, the tested form may be a part): as the sequence (Q92633 whole entry) above, with I4A, I8S, P22Q, H40Y, I61V, E193D, N194H, I269V, S331N, T335N counted along it

`O=C(CCCCCCCCCc1ccccc1)OC[C@@H]1CC(F)(C(=O)O)C(=O)O1` (stereo partly drawn): in data set [1], the result was inactive.
Still for that read-out and setting: the value for `CCCCCCCC/C=C\CCCCCCCC(=O)OC[C@@H](O)COc1ccc(B(O)O)cc1` was “inactive”.
Still for that read-out and setting: then `CCCCCCCC/C=C\CCCCCCCC(=O)OC[C@@H](O)Cc1nnn[nH]1`, with “inactive”; and `CCCCCCCC/C=C\CCCCCCCC(=O)OCCCC(C(=O)O)C(=O)O`, with “inactive”.
For the compound `O=C(CCCCCCc1ccc(-c2ccccc2)cc1)OC[C@@H](O)COP(=O)(O)O`, in data set [1], the result was inactive.
`CC1CCC2(C)c3[nH]c4ccccc4c3CCN2C1` (stereo not drawn): the half-maximal effective concentration (EC50) in data set [2] was 3.6 µM.
As to `CCCCCC/C=C\CCCCCCCC(=O)OC[C@@H]1C[C@@](F)(C(=O)O)C(=O)O1`, the outcome in [1] was inactive.
`CCCCCCCC/C=C\CCCCCCCC(=O)NC[C@H](CC(F)(C(=O)O)C(=O)O)OC`: the result in [1] was inactive.
For `COc1cc(CNC(=O)CCCC/C=C/C(C)C)ccc1O`, the outcome in [3] was Active.
On to `O=C(CCCCCCCCc1ccccc1)O[C@H](CBr)COP(=O)(O)O`, for which the result in [1] was inactive.
Turning to `CCCCCCCC/C=C\CCCCCCCC(=O)O[C@H](CBr)COP(=O)(O)O`, the EC50 in [4] turned out to be 3.2 µM.
For `O=C(CCCCCCCCCCCCc1ccc(-c2ccccc2)cc1)OC[C@@H](O)COP(=O)(O)O`, the concentration for a half-maximal effect (EC50) in [4] stood at 19 µM.
For `CCCCCCCC/C=C\CCCCCCCC(=O)OC[C@@H](O)COCC(=O)O`, the outcome in [1] was inactive.
Turning to `CCCCCC/C=C\CCCCCCCC(=O)O[C@H](CBr)COP(=O)(O)O`, the outcome in data set [1] was inactive.
For `CCCCCCCCCC/C=C\CCCCCCCC(=O)OC[C@@H](O)COP(=O)(O)O`, the outcome in [1] was inactive.
For `CCCCCC/C=C\CCCCCCCC(=O)OC[C@@H]1C[C@](F)(C(=O)O)C(=O)O1`, the result in data set [1] was inactive.
Regarding `CCCCCCCC/C=C\CCCCCCCC(=O)OC[C@@H](O)COP(=O)(O)O` [LYSOPHOSPHATIDIC ACID], the outcome in data set [5], in data set [6], in data set [7], in data set [8], in [9] and in data set [10] was Active. Further, the EC50 in [4] turned out to be 0.83 µM. Moreover, binding in [11] was put at a Kd of 0.0056 µM.
Take `O=C(CCCCCCCCCCc1ccccc1)O[C@H](CBr)COP(=O)(O)O`: the outcome in data set [1] was inactive.
Still for that read-out and setting: the value for `CO[C@H](COC(=O)CCCCCCCCCc1ccccc1)CC(F)(C(=O)O)C(=O)O` was “inactive”; that for `O=C(CCCCCCc1ccccc1)OC[C@@H](O)COP(=O)(O)O` was “inactive”.
On to `O=C(CCCCCCCCCc1ccccc1)O[C@H](CBr)COP(=O)(O)O`, for which the remaining at 8 h in data set [12] and in data set [13] was greater than 85% in each case.
For `O=C(CCCCCCCc1ccccc1)OC[C@@H](O)COP(=O)(O)O`, in data set [1], the result was inactive.
On the same count and under the same terms, then `CCCCCCCC/C=C\CCCCCCCC(=O)OCCCC(F)(C(=O)O)C(=O)O`, with “inactive”.
For `CCCCCCCC/C=C\CCCCCCCC(=O)OC[C@@H]1CC(C(=O)O)C(=O)O1` (stereo partly drawn), in [1], the outcome was inactive.
Same read-out and setting: the value for `O=C(CCCCCCCCCCCCCCc1ccccc1)OC[C@@H](O)COP(=O)(O)O` was “inactive”.

(Values after ChEMBL document CHEMBL4610001 (J Med Chem, 2020).)
